Key:
Format in all cases: cell membranes
[1] = molecular target: Neuronal acetylcholine receptor subunit alpha-7 (Rattus norvegicus, UniProt Q05941); assay: Displacement of [125I]alpha-bungarotoxin from alpha7 nicotinic acetylcholine receptor in rat brain cortex membrane homogenates
How it was run: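 Cortex membrane homogenates from 21-day-old rats in buffer A (Tris-HCl pH 7 with salts, PMSF). Compounds (10 pM-10 mM) preincubated 30 min at rt, then overnight at rt with 1 nM final [¹²⁵I]-α-bungarotoxin. Nonspecific: 1 μM unlabeled α-bungarotoxin. Filtration, γ counting. Ki fitted by LIGAND from three independent competition experiments; no inhibition up to 200 μM taken as Ki >100 μM.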

[2] = molecular target: T1, Neuronal acetylcholine receptor; alpha4/beta2 (Rattus norvegicus, UniProt P09483+P12390); assay: Displacement of (+/-)-[3H]epibatidine from alpha4beta2 nicotinic acetylcholine receptor in rat brain cortex membrane homogenates
How it was run: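 Compounds (10 pM-10 mM) preincubated 30 min rt, then overnight at 4 °C with 0.005-0.1 nM final [³H]-epibatidine. Nonspecific: 100 nM epibatidine. Filtration, β counting. Ki by LIGAND fit of three independent experiments.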

[3] = molecular target: T1, Neuronal acetylcholine receptor; alpha4/beta2; assay: Displacement of [3H]cytisine from alpha4beta2 nicotinic acetylcholine receptor in rat brain cortex membrane homogenates

Neuronal acetylcholine receptor subunit alpha-7, sequence (Q05941 whole entry): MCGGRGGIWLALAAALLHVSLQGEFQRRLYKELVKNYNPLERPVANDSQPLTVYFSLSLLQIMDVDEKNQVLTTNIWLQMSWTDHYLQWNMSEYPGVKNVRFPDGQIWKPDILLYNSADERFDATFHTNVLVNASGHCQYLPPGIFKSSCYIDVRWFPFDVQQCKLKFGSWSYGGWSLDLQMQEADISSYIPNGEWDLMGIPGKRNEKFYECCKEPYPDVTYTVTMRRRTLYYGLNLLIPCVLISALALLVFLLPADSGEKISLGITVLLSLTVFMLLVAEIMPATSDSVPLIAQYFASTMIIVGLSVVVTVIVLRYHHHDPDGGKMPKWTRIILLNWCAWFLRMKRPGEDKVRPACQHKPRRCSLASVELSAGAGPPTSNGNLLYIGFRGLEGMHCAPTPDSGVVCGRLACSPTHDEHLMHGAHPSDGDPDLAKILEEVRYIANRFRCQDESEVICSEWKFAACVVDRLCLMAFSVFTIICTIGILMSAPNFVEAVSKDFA
T1 sequence (P09483 whole entry): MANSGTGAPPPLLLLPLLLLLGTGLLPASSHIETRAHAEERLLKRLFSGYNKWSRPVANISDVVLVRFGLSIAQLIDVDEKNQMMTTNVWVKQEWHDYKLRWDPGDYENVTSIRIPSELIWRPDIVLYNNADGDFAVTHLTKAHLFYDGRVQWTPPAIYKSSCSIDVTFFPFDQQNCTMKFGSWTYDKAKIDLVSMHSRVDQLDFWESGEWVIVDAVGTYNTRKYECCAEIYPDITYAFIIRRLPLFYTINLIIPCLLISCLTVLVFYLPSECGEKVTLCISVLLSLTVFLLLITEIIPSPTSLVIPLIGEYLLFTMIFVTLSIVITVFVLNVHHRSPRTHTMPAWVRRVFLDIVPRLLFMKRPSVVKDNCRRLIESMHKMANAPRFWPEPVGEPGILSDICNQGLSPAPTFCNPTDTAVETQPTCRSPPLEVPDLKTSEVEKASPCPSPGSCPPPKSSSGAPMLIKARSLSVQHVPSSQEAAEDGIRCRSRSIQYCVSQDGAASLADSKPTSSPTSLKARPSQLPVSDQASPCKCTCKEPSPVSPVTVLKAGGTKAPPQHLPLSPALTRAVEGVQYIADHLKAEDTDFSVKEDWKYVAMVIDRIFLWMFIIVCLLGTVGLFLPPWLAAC
T1 sequence (P12390 whole entry): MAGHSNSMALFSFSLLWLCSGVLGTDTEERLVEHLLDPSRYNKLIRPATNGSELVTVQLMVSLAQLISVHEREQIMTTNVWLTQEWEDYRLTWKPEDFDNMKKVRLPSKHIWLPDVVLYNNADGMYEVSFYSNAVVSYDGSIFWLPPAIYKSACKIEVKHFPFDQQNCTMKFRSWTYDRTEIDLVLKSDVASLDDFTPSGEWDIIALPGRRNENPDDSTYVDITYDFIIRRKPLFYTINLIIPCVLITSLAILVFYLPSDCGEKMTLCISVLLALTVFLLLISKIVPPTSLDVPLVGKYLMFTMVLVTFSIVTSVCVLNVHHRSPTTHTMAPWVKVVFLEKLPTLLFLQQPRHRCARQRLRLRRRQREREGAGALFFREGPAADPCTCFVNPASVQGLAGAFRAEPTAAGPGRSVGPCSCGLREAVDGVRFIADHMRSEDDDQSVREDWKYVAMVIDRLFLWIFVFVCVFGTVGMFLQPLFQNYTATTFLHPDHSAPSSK

SMILES	Ki [1]	Ki [2]	Ki [3]
O=c1cccc2n1C[C@H]1C[C@@H]2CN(CCCc2cccnc2)C1	> 100000 nM	744 nM	
O=C(CN1C[C@@H]2C[C@H](C1)c1cccc(=O)n1C2)c1ccccc1	2250 nM	17 nM	
O=c1cccc2n1C[C@H]1C[C@@H]2CN(CCCc2ccc(F)cc2)C1	> 50000 nM	5000 nM	611 nM
NC(=O)CCN1C[C@@H]2C[C@H](C1)c1cccc(=O)n1C2	3600 nM	35 nM	
CC(=O)CCN1C[C@@H]2C[C@H](C1)c1cccc(=O)n1C2	1240 nM	8.7 nM	3.2 nM
O=c1cccc2n1C[C@H]1C[C@@H]2CN(Cc2cccnc2)C1	> 100000 nM	6600 nM	
O=C(CCCN1C[C@@H]2C[C@H](C1)c1cccc(=O)n1C2)c1ccccc1	> 50000 nM	816 nM	
O=c1cccc2n1C[C@H]1C[C@@H]2CN(CCc2ccc(F)cc2)C1	> 50000 nM	1300 nM	
NC(=O)CN1C[C@@H]2C[C@H](C1)c1cccc(=O)n1C2	> 50000 nM	7300 nM	
O=c1cccc2n1C[C@H]1C[C@@H]2CN(CCCCc2ccccc2)C1		3900 nM	2220 nM
O=c1cccc2n1C[C@H]1C[C@@H]2CN(Cc2ccncc2)C1	> 100000 nM	675 nM	
Cc1ccc(CCCN2C[C@@H]3C[C@H](C2)c2cccc(=O)n2C3)cc1	> 50000 nM	7200 nM	
O=c1cccc2n1C[C@H]1C[C@@H]2CN(CCc2ccccn2)C1	> 100000 nM	941 nM	
O=C(CCN1C[C@@H]2C[C@H](C1)c1cccc(=O)n1C2)c1ccccc1	550 nM	2.6 nM	7.2 nM
O=c1cccc2n1C[C@H]1C[C@@H]2CN(CCc2ccccc2)C1	25000 nM	28 nM	78 nM
CCCCCN1C[C@@H]2C[C@H](C1)c1cccc(=O)n1C2	39700 nM	332 nM	43.5 nM
Cc1ccc(CCN2C[C@@H]3C[C@H](C2)c2cccc(=O)n2C3)cc1	> 50000 nM	727 nM	
O=C(CN1C[C@@H]2C[C@H](C1)c1cccc(=O)n1C2)c1ccc(F)cc1		409 nM	172 nM
O=c1cccc2n1C[C@H]1C[C@@H]2CN(CCCc2ccccc2)C1	13000 nM	63 nM	42 nM
O=c1cccc2n1C[C@H]1C[C@@H]2CN(CCc2ccncc2)C1	4200 nM	7.2 nM	
O=C(CCN1C[C@@H]2C[C@H](C1)c1cccc(=O)n1C2)c1ccc(F)cc1	433 nM	5.3 nM	13 nM
O=c1cccc2n1C[C@H]1C[C@@H]2CN(CCCCc2ccc(F)cc2)C1	> 50000 nM	13000 nM	
O=c1cccc2n1C[C@H]1C[C@@H]2CN(Cc2ccccc2)C1	> 50000 nM	850 nM	1000 nM
O=C(CCCN1C[C@@H]2C[C@H](C1)c1cccc(=O)n1C2)c1ccc(F)cc1	> 50000 nM	965 nM	670 nM
CC(=O)CCCN1C[C@@H]2C[C@H](C1)c1cccc(=O)n1C2	> 50000 nM	757 nM	
O=c1cccc2n1C[C@@H]1CNC[C@H]2C1 [CYTISINICLINE]	331 nM	0.48 nM	0.34 nM
O=c1cccc2n1C[C@H]1C[C@@H]2CN(Cc2ccc(F)cc2)C1	78700 nM	330 nM	183 nM

Reference: ChEMBL document CHEMBL1137789, “Synthesis, binding, and modeling studies of new cytisine derivatives, as ligands for neuronal nicotinic acetylcholine receptor subtypes” (J Med Chem, 2009)
